We go through 23 compounds from ChEMBL document CHEMBL1128518, “Synthesis and anti-HIV-1 activity of thio analogues of dihydroalkoxybenzyloxopyrimidines” (J Med Chem, 1995).

Molecules are shown by their SMILES.

The first assay concerns MT4. Kind of assay: Compound dose required to reduce the viability of mock-infected cells by 50%, as determined by the MTT method. It counts as functional. The following applies: Homo sapiens. The method, boiled down:
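Mock-infected MT-4 cells (1 × 10^4/well) exposed to serial compound concentrations, run in parallel with the antiviral assay, 4 days at 37 °C. Viability read by MTT; CC50 is the dose reducing viability by 50%. Means of three separate experiments.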
On to `Cc1cccc(/C=C2/N=C(SCC(C)C)NC(=O)C2(C)C)c1`, for which the cytotoxic concentration (CC50) is over 316 µM.

The next assay has as its system MT4. The experiment in a line: Selectivity index calculated as the ratio between CC50 and EC50. It counts as functional.
Settings: not given
The method, boiled down:
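Ratio CC50/EC50, both from MTT-read 4-day MT-4 assays (mock-infected and HIV-1 IIIB-infected, 100 CCID50) run in parallel.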
`CC1(C)C(=O)NC(SC2CCCC2)=N/C1=C/c1ccccc1`: the SI is 1.8.
For `CC(C)SC1=N/C(=C/c2ccccc2)C(C)(C)C(=O)N1`, the SI is listed as 5.5.
The same measure, in the same setting: the value for `CC(C)CSc1nc(O)cc(Cc2ccccc2)n1` was 36; that for `C/C=C/CSc1nc(O)cc(Cc2cccc(C)c2)n1` was 21; that for `CCC(C)Sc1nc(O)c(C)c(Cc2ccccc2)n1` (stereo not drawn) was 140.
The same measure, in the same setting: for `CSc1nc(O)cc(Cc2cccc(C)c2)n1` the value was 19.
Same read-out and setting: for `CC(C)=CCSc1nc(O)cc(Cc2cccc(C)c2)n1` the value was 15; for `Cc1cccc(Cc2nc(SC(C)C)nc(O)c2C)c1`, 77; for `Cc1c(O)nc(SC2CCCCC2)nc1Cc1ccccc1`, over 530.
Consider `CSc1nc(O)c(C)c(Cc2ccccc2)n1`, for which the SI was over 338.
The same measure, in the same setting: for `CSc1nc(O)cc(Cc2ccccc2)n1` the value was over 12; for `CSc1nc(O)c(C)c(Cc2cccc(C)c2)n1`, 128.
Same read-out and setting: the value for `Cc1cccc(Cc2cc(O)nc(SC3CCCCC3)n2)c1` was over 212; that for `Cc1cccc(Cc2cc(O)nc(SC3CCCC3)n2)c1` was over 278.
`Cc1c(O)nc(SC(C)C)nc1Cc1ccccc1`: the SI is listed as 77.
As to `CC(C)CSC1=N/C(=C/c2ccccc2)C(C)(C)C(=O)N1`, the SI is 5.5.
As for `Cc1cccc(Cc2nc(SCC(C)C)nc(O)c2C)c1`, the SI is recorded as 206.
With `CC(C)Sc1nc(O)cc(Cc2ccccc2)n1`, the SI is listed as 43.
Still for that read-out and setting: for `CCC(C)Sc1nc(O)cc(Cc2ccccc2)n1` (stereo not drawn) the value was 125; for `CC1(C)C(=O)NC(SC2CCCCC2)=N/C1=C/c1ccccc1`, 10.
Same read-out and setting: for `Cc1cccc(Cc2cc(O)nc(SC(C)C)n2)c1` the value was 173; for `CSC1=N/C(=C/c2ccccc2)C(C)(C)C(=O)N1`, 53.

The target of a further assay is Human immunodeficiency virus type 1 reverse transcriptase (Human immunodeficiency virus 1, UniProt Q72547). Kind of assay: Dose required to inhibit HIV-1 recombinant reverse transcriptase (rRT) activity by 50%. It counts as functional.
Settings: not given
An outline of the steps:
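Highly purified recombinant HIV-1 RT, assayed for RNA-dependent DNA polymerase activity. Template-primer: poly(rC)-oligo(dG)12–18 at 0.5 OD260 units/mL, with [3H]dGTP (1 Ci/mmol). Incubated 20 min at 37 °C; acid-insoluble radioactivity counted on glass fiber filters. Value is the dose giving 50% inhibition; means of three experiments.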
In the case of `CC1(C)C(=O)NC(SC2CCCC2)=N/C1=C/c1ccccc1`, the IC50 is over 10 µM.
In the case of `CC(C)SC1=N/C(=C/c2ccccc2)C(C)(C)C(=O)N1`, the IC50 came out at 4.3 µM.
As to `CC(C)CSc1nc(O)cc(Cc2ccccc2)n1`, the IC50 came to 9.4 µM.
Still for that read-out and setting: for `CCC(C)Sc1nc(O)c(C)c(Cc2ccccc2)n1` (stereo not drawn) the value was 2.4 µM.
Still for that read-out and setting: the value for `CSc1nc(O)cc(Cc2cccc(C)c2)n1` was over 10 µM; that for `Cc1cccc(Cc2nc(SC(C)C)nc(O)c2C)c1` was 2.5 µM; that for `Cc1c(O)nc(SC2CCCCC2)nc1Cc1ccccc1` was 4.3 µM.
On to `CSc1nc(O)c(C)c(Cc2ccccc2)n1`, for which the IC50 was found to be 4.9 µM.
On the same count and under the same terms, the value for `CSc1nc(O)cc(Cc2ccccc2)n1` was over 10 µM; that for `CSc1nc(O)c(C)c(Cc2cccc(C)c2)n1` was 2.5 µM; that for `Cc1cccc(Cc2cc(O)nc(SC3CCCCC3)n2)c1` was 2.6 µM.
The same measure, in the same setting: the value for `Cc1cccc(Cc2cc(O)nc(SC3CCCC3)n2)c1` was 2.6 µM; that for `Cc1c(O)nc(SC(C)C)nc1Cc1ccccc1` was 2.5 µM.
For the compound `CC(C)CSC1=N/C(=C/c2ccccc2)C(C)(C)C(=O)N1`, the IC50 was 4.6 µM.
Still for that read-out and setting: the value for `Cc1cccc(Cc2nc(SCC(C)C)nc(O)c2C)c1` was 4.6 µM; that for `CC(C)Sc1nc(O)cc(Cc2ccccc2)n1` was over 10 µM.
Consider `CCC(C)Sc1nc(O)cc(Cc2ccccc2)n1` (stereo not drawn), for which the IC50 stood at 2.7 µM.
Same read-out and setting: the value for `CC1(C)C(=O)NC(SC2CCCCC2)=N/C1=C/c1ccccc1` was over 10 µM; that for `Cc1cccc(Cc2cc(O)nc(SC(C)C)n2)c1` was 2.9 µM; that for `CSC1=N/C(=C/c2ccccc2)C(C)(C)C(=O)N1` was 6.1 µM.

The subject of a further assay is MT4. Kind of assay: Dose required to achieve 50% protection of MT-4 cells from HIV-1 induced cytopathogenicity. It counts as functional, cell-based. The following applies: Homo sapiens. On the technique in general: Protection from cytopathic effect is a common read-out in antiviral testing.
Consider `CC1(C)C(=O)NC(SC2CCCC2)=N/C1=C/c1ccccc1`, for which a half-maximal effect (EC50) was put at 10 µM.
The same measure, in the same setting: the value for `CC(C)SC1=N/C(=C/c2ccccc2)C(C)(C)C(=O)N1` was 3.6 µM; that for `CC(C)CSc1nc(O)cc(Cc2ccccc2)n1` was 5.1 µM.
For the compound `C/C=C/CSc1nc(O)cc(Cc2cccc(C)c2)n1`, the 50% effective concentration (EC50) was found to be 8 µM.
Same read-out and setting: the value for `CCC(C)Sc1nc(O)c(C)c(Cc2ccccc2)n1` (stereo not drawn) was 0.6 µM; that for `CSc1nc(O)cc(Cc2cccc(C)c2)n1` was 17 µM.
Take `CC(C)=CCSc1nc(O)cc(Cc2cccc(C)c2)n1`: the EC50 was 13 µM.
On the same count and under the same terms, the value for `Cc1cccc(Cc2nc(SC(C)C)nc(O)c2C)c1` was 1.3 µM.
Same read-out and setting: the value for `Cc1c(O)nc(SC2CCCCC2)nc1Cc1ccccc1` was 0.6 µM; that for `CSc1nc(O)c(C)c(Cc2ccccc2)n1` was 1.2 µM.
`CSc1nc(O)cc(Cc2ccccc2)n1` yielded an EC50 of 34.5 µM.
On the same count and under the same terms, the value for `CSc1nc(O)c(C)c(Cc2cccc(C)c2)n1` was 3 µM; that for `Cc1cccc(Cc2cc(O)nc(SC3CCCCC3)n2)c1` was 1.5 µM; that for `Cc1cccc(Cc2cc(O)nc(SC3CCCC3)n2)c1` was 1.2 µM.
The compound `Cc1c(O)nc(SC(C)C)nc1Cc1ccccc1` returned a concentration giving a half-maximal response (EC50) of 1.8 µM.
Still for that read-out and setting: for `CC(C)CSC1=N/C(=C/c2ccccc2)C(C)(C)C(=O)N1` the value was 3.6 µM; for `Cc1cccc(Cc2nc(SCC(C)C)nc(O)c2C)c1`, 1.6 µM; for `CC(C)Sc1nc(O)cc(Cc2ccccc2)n1`, 7.7 µM.
Compound `CCC(C)Sc1nc(O)cc(Cc2ccccc2)n1` (stereo not drawn) registered a concentration for a half-maximal effect (EC50) of 1.2 µM.
The same measure, in the same setting: for `CC1(C)C(=O)NC(SC2CCCCC2)=N/C1=C/c1ccccc1` the value was 9.1 µM; for `Cc1cccc(/C=C2/N=C(SCC(C)C)NC(=O)C2(C)C)c1`, over 316 µM; for `Cc1cccc(Cc2cc(O)nc(SC(C)C)n2)c1`, 1.3 µM.
Same read-out and setting: the value for `CSC1=N/C(=C/c2ccccc2)C(C)(C)C(=O)N1` was 3.1 µM.

The test system of another assay is MT4. The experiment in a line: Compound dose required to reduce the viability of mock-infected cells by 50%. It counts as functional. As to conditions: Homo sapiens.
Compound `CC1(C)C(=O)NC(SC2CCCC2)=N/C1=C/c1ccccc1` registered a CC50 of 18 µM.
The same measure, in the same setting: for `CC(C)SC1=N/C(=C/c2ccccc2)C(C)(C)C(=O)N1` the value was 20 µM; for `CC(C)CSc1nc(O)cc(Cc2ccccc2)n1`, 186 µM; for `C/C=C/CSc1nc(O)cc(Cc2cccc(C)c2)n1`, 165 µM.
Same read-out and setting: for `CCC(C)Sc1nc(O)c(C)c(Cc2ccccc2)n1` (stereo not drawn) the value was 86 µM.
Still for that read-out and setting: the value for `CSc1nc(O)cc(Cc2cccc(C)c2)n1` was 317 µM.
The compound `CC(C)=CCSc1nc(O)cc(Cc2cccc(C)c2)n1` came in with a CC50 of 193 µM.
The same measure, in the same setting: for `Cc1cccc(Cc2nc(SC(C)C)nc(O)c2C)c1` the value was 100 µM.
Still for that read-out and setting: the value for `Cc1c(O)nc(SC2CCCCC2)nc1Cc1ccccc1` was over 318 µM.
As to `CSc1nc(O)c(C)c(Cc2ccccc2)n1`, the CC50 is over 406 µM.
For `CSc1nc(O)cc(Cc2ccccc2)n1`, the CC50 is over 431 µM.
Still for that read-out and setting: for `CSc1nc(O)c(C)c(Cc2cccc(C)c2)n1` the value was 385 µM; for `Cc1cccc(Cc2cc(O)nc(SC3CCCCC3)n2)c1`, over 318 µM.
The same measure, in the same setting: for `Cc1cccc(Cc2cc(O)nc(SC3CCCC3)n2)c1` the value was over 333 µM.
Regarding `Cc1c(O)nc(SC(C)C)nc1Cc1ccccc1`, the CC50 was determined as 140 µM.
On the same count and under the same terms, for `CC(C)CSC1=N/C(=C/c2ccccc2)C(C)(C)C(=O)N1` the value was 20 µM; for `Cc1cccc(Cc2nc(SCC(C)C)nc(O)c2C)c1`, 330 µM.
Still for that read-out and setting: the value for `CC(C)Sc1nc(O)cc(Cc2ccccc2)n1` was 332 µM.
`CCC(C)Sc1nc(O)cc(Cc2ccccc2)n1` (stereo not drawn) displayed a 50% cytotoxic concentration (CC50) of 150 µM.
`CC1(C)C(=O)NC(SC2CCCCC2)=N/C1=C/c1ccccc1`: the cytotoxic concentration (CC50) came out at 91 µM.
Same read-out and setting: for `Cc1cccc(Cc2cc(O)nc(SC(C)C)n2)c1` the value was 225 µM; for `CSC1=N/C(=C/c2ccccc2)C(C)(C)C(=O)N1`, 160 µM.

By CC50 is commonly meant the concentration at which the toxic effect on the cells reaches its halfway point. A low value points to greater toxicity to the cells. By IC50 is commonly meant the concentration that inhibits the measured activity by half. For orientation: EC50 means the concentration that produces a half-maximal response. The low end stands for higher potency in that assay, the high end for lower potency in that assay.
